S100A4 inh HTS: blocks human S100A4 binding to myosin IIA peptide | P26447 | S100A4/TAMRA-MyoIIA peptide fluorescence polarization | inhibition, % at 10.7 µM | actives 0.14% (n = 360,000);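 active means mean inhibition of at least 70% across replicates, with every replicate also reaching that level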
Target sequence (P26447 whole entry, looked up): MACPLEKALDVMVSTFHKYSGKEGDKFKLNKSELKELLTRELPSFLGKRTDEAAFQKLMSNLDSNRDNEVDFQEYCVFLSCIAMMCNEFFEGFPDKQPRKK
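Assay system: human S100A4 monomer with TAMRA-labelled myosin IIA peptide / Buffer or medium: Calcium-containing HEPES buffer, pH 7.2 / Reagent: TAMRA-labelled myosin IIA heavy-chain peptide probe, 5 nM / Compound: one dose per compound / Timing: polarization read 5 min after assay mix addition, stable 5–60 min / Benchmarks: neutral control DMSO, positive control TFP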
FGF22 binding: shifts melting point of recombinant human FGF22; Q9HCT0; recombinant FGF22 thermal shift, SYPRO orange fluorescence; percent of sucrose octasulfate shift, DMSO zero; activity (Tm shift, normalised), % at 9.99 µM; actives 1.5% (n = 340,000); AID 651658;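 active means mean Tm shift, scaled 0 neutral to 100 positive control, at about 1.3% or above, every replicate too, limit read from the data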
Target sequence (Q9HCT0 whole entry, looked up): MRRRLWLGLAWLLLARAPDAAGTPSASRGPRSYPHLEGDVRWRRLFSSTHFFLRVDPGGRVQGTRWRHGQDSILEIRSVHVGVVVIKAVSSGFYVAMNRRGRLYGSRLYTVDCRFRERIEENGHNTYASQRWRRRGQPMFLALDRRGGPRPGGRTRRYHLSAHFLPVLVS
ERAP1 inh: inhibitors of human ERAP1 aminopeptidase; Q9NZ08; recombinant ERAP1, Leu-AMC fluorescence, 60 min; inhibition, % at 10.7 µM; actives 0.15% (n = 340,000); AID 652197;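 active means mean replicate inhibition of at least 30%, or all replicates individually reaching that 30% level; inactive means mean below 30% and not every replicate reaching it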;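 further: 0% = neutral control wells and 100% = L-leucinethiol positive control wells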
ERp5 inh: blocks human ERp5 reductase activity on insulin | Q15084 | ERp5 insulin aggregation, absorbance 650 nm, 90 min | inhibition, % at 9.99 µM | actives 0.05% (n = 350,000) | AID 651711;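 active means mean replicate inhibition above about 25%, with every replicate also reaching it, limit read from the data, passing the limit was not always enough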
PDI turbidity: inhibitors of human protein disulfide isomerase; P07237; PDI insulin aggregation turbidity, A650, 90 min; inhibition, % at 10 µM; actives 0.052% (n = 350,000);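 active means mean inhibition across replicates of 30% or more, whatever share of single replicates reach that level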
* = called active by the depositor. This is one part of a sample in which hits are shown more often than they occur.

`CCOC(=O)C1(Cc2ccccc2)CCN(Cc2cccc(OC)c2O)CC1` gave S100A4 inh HTS -3, FGF22 binding 0, ERAP1 inh 0, ERp5 inh 2 and PDI turbidity 1.
`C[C@@H]1CN([C@@H](C)CO)C(=O)c2cc(NC(=O)Cn3cnnn3)ccc2O[C@@H]1CN(C)C(=O)Nc1cccc2ccccc12` gave S100A4 inh HTS -4, FGF22 binding 0, ERAP1 inh -1 and ERp5 inh 1.
For NS(=O)(=O)c1cccc(NC(=O)CSc2n[nH]c(-c3cccs3)n2)c1 the results were S100A4 inh HTS -1, FGF22 binding 1, ERAP1 inh -3, ERp5 inh 6 and PDI turbidity -6.
Screening Cc1cc(C)c(C(=O)COC(=O)CN2C(=O)NC3(CCCC3)C2=O)cc1C returned S100A4 inh HTS -2, FGF22 binding 43*, ERAP1 inh 2, ERp5 inh -4 and PDI turbidity 0.
Screening CCSC1=NCCN1S(=O)(=O)c1ccccc1 returned S100A4 inh HTS 0, FGF22 binding 44*, ERAP1 inh 1, ERp5 inh 2 and PDI turbidity -5.
Screening COc1ccccc1NS(=O)(=O)c1cc(NC(=O)c2sc3cc(Cl)ccc3c2Cl)ccc1C returned S100A4 inh HTS 0, FGF22 binding 44*, ERAP1 inh 1, ERp5 inh -4 and PDI turbidity -8.
Screening Cc1c(C)[n+](=O)c2c(n1[O-])CCC2 returned PDI turbidity -1.
Screening Cc1cc(=O)oc2cc(OCC(=O)Nc3ccccc3C(N)=O)c(Cl)cc12 returned S100A4 inh HTS -3, FGF22 binding 43*, ERAP1 inh 0, ERp5 inh 1 and PDI turbidity -9.
`Nc1nc(SCC(=O)NCCO)nc2sc3c(c12)CCCC3` gave S100A4 inh HTS -6, FGF22 binding 43*, ERAP1 inh -4, ERp5 inh 2 and PDI turbidity 1.
Screening O=C(OCC1OC(n2ccc(=O)[nH]c2=O)C2OC12)c1ccccc1 (configuration not stated) returned S100A4 inh HTS -2, FGF22 binding 43*, ERAP1 inh 1, ERp5 inh -5 and PDI turbidity 9.
Screening Cc1ccc(-c2nc3ccc([N+](=O)[O-])cc3[nH]2)cc1 returned S100A4 inh HTS -2, FGF22 binding 1.5*, ERAP1 inh 6, ERp5 inh -40 and PDI turbidity 1.
For C[C@H]1CN([C@@H](C)CO)S(=O)(=O)c2ccc(C3=CCCC3)cc2O[C@@H]1CN(C)C(=O)Nc1ccc2c(c1)OCO2 the results were S100A4 inh HTS 0, FGF22 binding -1, ERAP1 inh -8 and ERp5 inh -2.
For COc1ccc([N+](=O)[O-])cc1N(CC(=O)Nc1ccccc1C(=O)N1CCCC1)S(C)(=O)=O the results were S100A4 inh HTS 5, FGF22 binding 44*, ERAP1 inh -2, ERp5 inh -2 and PDI turbidity 2.
For COc1cccc(C(=O)Nc2nc(-c3ccc(S(=O)(=O)N4CCOCC4)cc3)cs2)c1 the results were PDI turbidity -7.
For COc1ccc(NC(=S)NC23CN4CN(CN(C4)C2)C3)c(OC)c1 the results were S100A4 inh HTS -3, FGF22 binding 44*, ERAP1 inh 2, ERp5 inh 2 and PDI turbidity -1.
NS(=O)(=O)c1ccc(NC(=O)COC(=O)c2cn(-c3ccccc3)nc2-c2ccc(F)cc2)cc1 was read as PDI turbidity 1.
`Cc1ccc(-c2ccccc2[C@@H]2[C@@H](CO)N(C(=O)Cc3cccnc3)[C@H]2C#N)cc1` gave S100A4 inh HTS 32, FGF22 binding 0, ERAP1 inh 1 and ERp5 inh 2.
`O=C(NNc1nc2c(F)cc(F)cc2s1)c1ccccc1` gave S100A4 inh HTS -1, FGF22 binding 43*, ERAP1 inh -2, ERp5 inh 1 and PDI turbidity 9.
